High-throughput results (PubChem)
Diaph inh CS: diaphorase inhibition or chemical oxidation counter-screen. AID 1217. inhibition, % at 20 µM. hit rate 0.69% among 190,000. diaphorase resazurin-to-resorufin fluorescence, NADH, 16 min; bacterial (C. kluyveri) enzyme, not human;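 active = primary screen inhibition at 20 µM above a set limit, cut at about 50% in these data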
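Test system: bacterial diaphorase enzyme (C. kluyveri); Quantity: 0.14 U/mL diaphorase, enzyme working solution; Times: reaction incubation of 16 min at room temperature; Measured by: fluorescence of resorufin formed from resazurin, Ex 544/Em 590 nm; Benchmarks: positive control minus NADH, DMSO neutral control.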
G6PDH CS: counter-screen for G6PDH assay hits: L. mesenteroides G6PDH inhibition; inhibition, % at 5 µM; Purified L. mesenteroides G6PDH, diaphorase/resazurin coupled fluorescence, 45 min; hit rate 0.12% among 200,000; AID 1020
DTT redox prof: compounds producing H2O2 with reducing agent – biochemical, NIH compound library profiling, artefact control for MLSCN library redox annotation, primary screen. DTT-dependent redox cycling H2O2, phenol red/HRP absorbance; 100% = 100 µM peroxide control, 0% = buffer. AID 878. hit rate 0.03% among 200,000. activation, % at 10 µM;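 active = activation of at least 50% relative to the plate's high and low controls in the primary single-dose screen; inactive = activation below 50%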;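 also: compound incubated with DTT at 0.8 mM final as the reducing agent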
Diaphorase act: diaphorase activation or chemical reduction counter-screen; Diaphorase/resazurin coupled assay, resorufin fluorescence, 16 min; active compounds read high; 1 = vehicle wells, 0 = NADH-free wells; activation factor at 20 µM; hit rate 0.005% among 190,000;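 active = diaphorase activity raised at least twofold by the compound at 20 µM; inactive = activation factor below 2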
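Material: Purified diaphorase enzyme from Clostridium kluyveri | Buffer or medium: 50 mM HEPES pH 7.4 with 4.542 mM MgCl2, 0.005% Tween 20 | Times: 16 min enzyme reaction, ambient temperature | Signal: Red resorufin fluorescence at 544/590 nm excitation/emission | Measure: Increased resorufin signal from activators or reducing compounds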
Lmaj promast: inhibitors of Leishmania major promastigote growth | Leishmania major promastigotes, resazurin fluorescence viability | inhibition, % at 10 µM | hit rate 9% among 200,000 | AID 1063;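 also: promastigotes grown with compound for 44 hours at 28 °C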
PfG6PD inh: PfG6PD (Plasmodium falciparum) enzyme inhibition. hit rate 0.78% among 350,000. inhibition, % at 20 µM. PfGluPho enzyme, NADPH resazurin-diaphorase fluorescence. AID 504690;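 active = inhibition reaching at least a set limit at 20 µM in the primary screen, cut at about 59% in these data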
PfG6PD confirm: confirmation of Plasmodium falciparum G6PD inhibitors | shares compounds with PfG6PD inh | recombinant PfGluPho, NADPH-diaphorase-resazurin fluorescence | inhibition, % at 20 µM | hit rate 34% among 2,400;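 active = inhibition of at least 50% at 20 µM in any single replicate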
Diaph ctr 10uM: counter-screen for P. falciparum G6PD inhibitors: diaphorase inhibitors, oxidizers; shares compounds with PfG6PD inh; diaphorase-coupled resazurin reduction, fluorescence, NADPH 10 uM; inhibition, % at 20 µM; hit rate 39% among 820; AID 504862;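 active = average inhibition reaching 50% or more with the compound at 20 µM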;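 also: resorufin red fluorescence formed as diaphorase reduces resazurin using NADPH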
Diaphorase 30uM: inhibits diaphorase or oxidizes, flagging false PfG6PD hits. inhibition, % at 20 µM. Diaphorase/resazurin coupled assay, resorufin fluorescence, 30 uM NADPH. shares compounds with PfG6PD inh. hit rate 29% among 820;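 active = inhibition averaging 50% or more, tested at 20 µM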
Of the large screens only hits and unclear results are named; the others gave an inactive call (follow-up assays come after a bar, where shown). This excerpt belongs to a sample that is enriched for hits. Rule as the data show it, unless noted: active = inhibition above about 50%; inactive = the rest.

COC(=O)CCCC1=CC2=CC(=O)C(C)(OC(=O)c3cccs3)C(=O)C2=CN1C1CC1 (stereo not given)	PfG6PD inh 61.7 (no result: Diaph inh CS, G6PDH CS, DTT redox prof, Diaphorase act, Lmaj promast) | PfG6PD confirm inactive
Cc1csc(NC(=O)c2cc3c(s2)CCCC3)n1	Lmaj promast 96, PfG6PD inh 62 | PfG6PD confirm inactive
Cc1ccc(-c2nc3cnccn3c2Nc2ccc3c(c2)OCO3)o1	none
CCOC(=O)C(C)On1c(-c2ccc(Cl)cc2)nc2ccc([N+](=O)[O-])cc21 (stereo not given)	PfG6PD inh 76 | PfG6PD confirm inactive
O=c1c2cn(Cc3ccccc3)c3ccccc3c-2nn1Cc1ccc(F)cc1Cl	none (no result: Diaph inh CS, G6PDH CS, DTT redox prof, Diaphorase act, Lmaj promast)
O=C(Cc1ccccc1)NCC(=O)N1CCN(c2ccc(F)cc2)CC1	none (no result: Diaph inh CS, G6PDH CS, DTT redox prof, Diaphorase act, Lmaj promast)
CCOC(=O)c1c(NC(=O)C(Sc2ccccc2)c2ccccc2)sc(C(=O)N(C)C)c1C (stereo not given)	Lmaj promast 98, PfG6PD inh 79 | PfG6PD confirm inactive
Cc1cc(C)c2sc(NC(=O)C3=COCCO3)nc2c1	PfG6PD inh 75 (no result: Diaph inh CS, G6PDH CS, DTT redox prof, Diaphorase act, Lmaj promast) | PfG6PD confirm 47 | Diaph ctr 10uM inactive | Diaphorase 30uM inactive
COCCNC(=O)/C(C#N)=C/c1ccc(O)c([N+](=O)[O-])c1	none
Cc1cccc(N(CC(=O)N/N=C/c2cc([N+](=O)[O-])ccc2Cl)S(C)(=O)=O)c1C	Lmaj promast 86, PfG6PD inh 123 | PfG6PD confirm 82 | Diaph ctr 10uM 79 | Diaphorase 30uM 71
O=C(Nc1ccnn1C1CCN(Cc2cccc(O)c2)CC1)C1CCCC1	none (no result: Diaph inh CS, G6PDH CS, DTT redox prof, Diaphorase act, Lmaj promast)
CCC(=O)OCOc1ccc(/C=C2/CCC(CN(C)C)C2=O)cc1 (stereo not given)	PfG6PD inh 84.1 (no result: Diaph inh CS, G6PDH CS, DTT redox prof, Diaphorase act, Lmaj promast) | PfG6PD confirm 56.3 | Diaph ctr 10uM inactive | Diaphorase 30uM inactive
COc1ccc(NS(=O)(=O)c2cccc(NC(=O)CCC(=O)c3cccs3)c2)cc1	none
CN(C)CCCN1c2ccccc2Sc2ccc(C(F)(F)F)cc21	none
CCC1(CC)Cc2ccccc2C(N)=C1C#N	PfG6PD inh 60.8 | PfG6PD confirm 49.0 | Diaph ctr 10uM 50.4 | Diaphorase 30uM inactive
N#Cc1c(C#N)c(SSc2c(C#N)c(C#N)c(N)n2-c2ccccc2)n(-c2ccccc2)c1N	PfG6PD inh 110.6 (no result: Diaph inh CS, G6PDH CS, DTT redox prof, Diaphorase act, Lmaj promast) | PfG6PD confirm 60.9 | Diaph ctr 10uM inactive | Diaphorase 30uM inactive
CCCN(CCC)S(=O)(=O)c1ccc(C(=O)Nc2cc3oc4ccccc4c3cc2OC)cc1	none
O=C1NC(C(=O)O)=CC(c2ccc([N+](=O)[O-])cc2)N1 (stereo not given)	PfG6PD inh 64.9 (no result: Diaph inh CS, G6PDH CS, DTT redox prof, Diaphorase act, Lmaj promast) | PfG6PD confirm inactive
CCOC(=O)c1c(S(=O)(=O)NCC(=O)NCc2cccc(C)c2)c(C)n(C)c1C	none (no result: Diaph inh CS, G6PDH CS, DTT redox prof, Diaphorase act, Lmaj promast)
COc1cc(/C=N/NC(=S)Nc2cccc(S(=O)(=O)N(C)C)c2)cc(OC)c1O	none
CNC(=O)CN1C(=O)c2cccc3cccc1c23	none
O=C/C(=C\Nc1ccc(Br)cc1)c1nc2ccccc2o1	none
CN(C)S(=O)(=O)c1cccc(NC(=S)N/N=C/c2ccc(O)c(O)c2O)c1	PfG6PD inh 79.7 (no result: Diaph inh CS, G6PDH CS, DTT redox prof, Diaphorase act, Lmaj promast) | PfG6PD confirm 64.2 | Diaph ctr 10uM 58.8 | Diaphorase 30uM 61.3
COC(=O)c1sc2nc(-c3ccco3)ccc2c1N	PfG6PD inh 75.6 | PfG6PD confirm inactive
O=C(Cn1sc2ccccc2c1=O)Nc1ccc(Cl)cc1	PfG6PD inh 125.4 (no result: Diaph inh CS, G6PDH CS, DTT redox prof, Diaphorase act, Lmaj promast) | PfG6PD confirm 95.8 | Diaph ctr 10uM inactive | Diaphorase 30uM inactive
O=C(Nc1ccc(N2CCCC2)c(Cl)c1)c1ccc(Br)o1	PfG6PD inh 59.5 | PfG6PD confirm inactive
O=C(Cn1sc2ccccc2c1=O)Nc1ccc(F)cc1	PfG6PD inh 125.0 (no result: Diaph inh CS, G6PDH CS, DTT redox prof, Diaphorase act, Lmaj promast) | PfG6PD confirm 106.4 | Diaph ctr 10uM inactive | Diaphorase 30uM inactive
N=C1/C(=C\c2ccc(-c3cc(Cl)cc(Cl)c3)o2)C(=O)N=C2SC=C(c3ccccc3)N12	none
O=C(Nc1ccccc1)C1CCCCN1S(=O)(=O)c1ccccc1 (stereo not given)	none
COc1ccc(Cl)cc1S(=O)(=O)N1CCN=C1Cc1ccccc1	none (no result: Diaph inh CS, G6PDH CS, DTT redox prof, Diaphorase act, Lmaj promast)
O=C(CN1C(=O)C2C3C=CC(C3)C2C1=O)OCC(=O)c1ccc([N+](=O)[O-])cc1 (stereo not given)	PfG6PD inh 59.4 (no result: Diaph inh CS, G6PDH CS, DTT redox prof, Diaphorase act, Lmaj promast) | PfG6PD confirm 59.9 | Diaph ctr 10uM inactive | Diaphorase 30uM inactive
CN(C)S(=O)(=O)c1ccc(Cl)c(NC(=O)C2CCN(S(=O)(=O)c3cccs3)CC2)c1	PfG6PD inh 60 (no result: Diaph inh CS, G6PDH CS, DTT redox prof, Diaphorase act, Lmaj promast) | PfG6PD confirm inactive
Nc1c2c(nc3ccccc13)CSCC2	none (no result: Diaph inh CS, G6PDH CS, DTT redox prof, Diaphorase act, Lmaj promast)
CC1(C)CC(=O)N(c2cc(Cl)ccc2Cl)C(=O)C1	none (no result: Diaph inh CS, G6PDH CS, DTT redox prof, Diaphorase act, Lmaj promast)
COc1ccc(NC(=O)COc2ccc(C)cc2)c([N+](=O)[O-])c1	none
CN(C1CCCCC1)S(=O)(=O)c1ccc(=S)[nH]c1	PfG6PD inh 61 (no result: Diaph inh CS, G6PDH CS, DTT redox prof, Diaphorase act, Lmaj promast) | PfG6PD confirm inactive
O=C1C=CC(=Nc2ccc3c(c2)Cc2cc(F)ccc2-3)O1	PfG6PD inh 61 (no result: Diaph inh CS, G6PDH CS, DTT redox prof, Diaphorase act, Lmaj promast) | PfG6PD confirm inactive
Cn1c(-c2ccc(Cl)nc2)nc2cc(Cl)ccc21	none (no result: Diaph inh CS, G6PDH CS, DTT redox prof, Diaphorase act, Lmaj promast) | PfG6PD confirm inactive
Cc1ccc(O)c(/C=N/NC(=O)CN2CCCC2)c1	none (no result: Diaph inh CS, G6PDH CS, DTT redox prof, Diaphorase act, Lmaj promast)
Cc1ccc(NC(=O)c2cc(=O)[nH]c3ccccc23)cc1C	none (no result: Diaph inh CS, G6PDH CS, DTT redox prof, Diaphorase act, Lmaj promast)
